Reference: ChEMBL document CHEMBL4342424, “A synthetic 2,3-diarylindole induces microtubule destabilization and G2/M cell cycle arrest in lung cancer cells” (Bioorg Med Chem Lett, 2020)
Activity calls are given as the source filed them. The calls are words filed in the database; no cut-off is given here.

What was measured:
[1] = Drug uptake in nucleus of human A549 cells at 250 uM incubated for 3 hrs by Hoechst 33342 staining based confocal laser microscopic method; type: ADME, subcellular; details: a549, 3 h
How it was run: (§1)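 Live A549 cells were incubated for 3 h with the FITC-linked conjugate at 250 μM, then stained with Hoechst 33342 nuclear dye at 0.1 for 5 min. Live-cell confocal laser microscopy located the green signal in the cytoplasm or nucleus.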

[2] = Drug uptake in cytoplasm of human A549 cells at 250 uM incubated for 3 hrs by Hoechst 33342 staining based confocal laser microscopic method; type: ADME, subcellular; details: a549, 3 h; how it was run: as §1
A549 [3] = experiment: Antiproliferative activity against human A549 cells assessed as reduction in cell viability after 72 hrs by MTT assay; type: functional, cell-based; details: A549, 72 h
A549 [4] = experiment: Induction of cell cycle arrest in human A549 cells assessed as accumulation at G2/M phase at 200 uM incubated for 24 hrs by Muse cell analyzer based flow cytometry (reference value: 16.2%); type: functional
A549 [5] = experiment: Cytotoxicity against human A549 cells assessed as change in cell morphology incubated for 48 hrs; type: functional, cell-based
Tubulin (Sus scrofa) [6] = target: T1, Tubulin (Sus scrofa) (UniProt P02554+P02550); experiment: Induction of porcine brain tubulin polymerization at 10 uM
T1 sequence (P02550 whole entry, looked up): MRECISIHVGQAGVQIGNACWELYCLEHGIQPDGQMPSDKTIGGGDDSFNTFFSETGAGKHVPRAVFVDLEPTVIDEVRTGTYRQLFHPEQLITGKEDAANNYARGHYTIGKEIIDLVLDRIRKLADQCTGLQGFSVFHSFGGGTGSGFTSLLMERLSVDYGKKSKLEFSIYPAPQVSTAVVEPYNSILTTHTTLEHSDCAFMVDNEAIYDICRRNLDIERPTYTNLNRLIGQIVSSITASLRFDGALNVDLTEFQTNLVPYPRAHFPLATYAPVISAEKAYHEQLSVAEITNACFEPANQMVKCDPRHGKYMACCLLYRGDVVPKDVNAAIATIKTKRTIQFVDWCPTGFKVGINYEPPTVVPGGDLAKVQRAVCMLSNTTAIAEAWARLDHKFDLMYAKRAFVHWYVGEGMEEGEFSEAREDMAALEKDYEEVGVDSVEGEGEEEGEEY
T1 sequence (P02554 whole entry, looked up): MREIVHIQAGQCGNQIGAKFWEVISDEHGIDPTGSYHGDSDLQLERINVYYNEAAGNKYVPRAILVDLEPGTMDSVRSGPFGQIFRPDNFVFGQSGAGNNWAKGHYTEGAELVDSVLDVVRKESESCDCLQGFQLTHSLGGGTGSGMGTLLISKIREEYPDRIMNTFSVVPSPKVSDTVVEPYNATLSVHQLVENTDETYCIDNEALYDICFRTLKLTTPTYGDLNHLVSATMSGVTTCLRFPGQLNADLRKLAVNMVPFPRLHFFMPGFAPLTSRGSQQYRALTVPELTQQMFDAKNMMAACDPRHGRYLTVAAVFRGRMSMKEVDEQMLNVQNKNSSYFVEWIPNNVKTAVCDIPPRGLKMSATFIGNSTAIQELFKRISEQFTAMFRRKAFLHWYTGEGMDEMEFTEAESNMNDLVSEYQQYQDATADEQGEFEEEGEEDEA

Tubulin (Sus scrofa) [7] = target: T1, Tubulin (Sus scrofa); experiment: Inhibition of porcine brain tubulin polymerization at 10 uM
A549 [8] = experiment: Induction of cell cycle arrest in human A549 cells assessed as accumulation at G0/G1 phase at 2.5 uM incubated for 24 hrs by Muse cell analyzer based flow cytometry (reference value: 63.9%); type: functional
A549 [9] = experiment: Induction of cell cycle arrest in human A549 cells assessed as accumulation at S phase at 2.5 uM incubated for 24 hrs by Muse cell analyzer based flow cytometry (reference value: 8%); type: functional
A549 [10] = experiment: Induction of cell cycle arrest in human A549 cells assessed as accumulation at G0/G1 phase at 5 uM incubated for 24 hrs by Muse cell analyzer based flow cytometry (reference value: 63.9%); type: functional
A549 [11] = experiment: Induction of cell cycle arrest in human A549 cells assessed as increase in accumulation at G2/M phase incubated for 24 hrs by Muse cell analyzer based flow cytometry; type: functional
A549 [12] = experiment: Induction of cell cycle arrest in human A549 cells assessed as accumulation at G2/M phase at 2.5 uM incubated for 24 hrs by Muse cell analyzer based flow cytometry (reference value: 22.3 to 24%); type: functional
A549 [13] = experiment: Induction of cell cycle arrest in human A549 cells assessed as accumulation at G2/M phase at 5 uM incubated for 24 hrs by Muse cell analyzer based flow cytometry (reference value: 22.3 to 24%); type: functional
A549 [14] = experiment: Induction of cell cycle arrest in human A549 cells assessed as accumulation at S phase at 5 uM incubated for 24 hrs by Muse cell analyzer based flow cytometry (reference value: 8%); type: functional

In the case of `O=C(OCCOCCOCCOCCOCCOCCNC(=S)Nc1ccc(-c2c3ccc(=O)cc-3oc3cc(O)ccc23)c(C(=O)O)c1)c1ccc(-c2c(-c3ccccc3)[nH]c3ccccc23)cc1`, the Drug uptake [1] is reported as “Not Active”, the Drug uptake [2] is reported as “Active” and the IC50 (A549 [3]) is reported as 238 µM. It also gave an Activity (A549 [4]) of 53.3%.

In the case of `O=C(OCCOCCOCCO)c1ccc(-c2c(-c3ccccc3)[nH]c3ccccc23)cc1`, the Activity (A549 [5]) is reported as “Active” and the IC50 (A549 [3]) is reported as 10.2 µM.

For `COC(=O)c1ccc(-c2c(-c3ccccc3)n(CCOCCOCCO)c3ccccc23)cc1`, the IC50 (A549 [3]) was 30.8 µM.

Work on `COC(=O)c1ccc(-c2c(-c3ccccc3)c3ccccc3n2CCOCCOCCO)cc1` yielded an IC50 (A549 [3]) of 41.3 µM.

For `O=C(OCCOCCOCCO)c1ccc(-c2[nH]c3ccccc3c2-c2ccccc2)cc1`, the IC50 (A549 [3]) was 29.5 µM.

For `CC(=O)O[C@H]1C(=O)[C@@]2(C)[C@H]([C@H](OC(=O)c3ccccc3)[C@]3(O)C[C@H](OC(=O)[C@H](O)[C@@H](NC(=O)c4ccccc4)c4ccccc4)C(C)=C1C3(C)C)[C@]1(OC(C)=O)CO[C@@H]1C[C@@H]2O`, the Activity (Tubulin (Sus scrofa) [6]) was “Active”.

In the case of `COC(=O)c1ccc(-c2c(-c3ccccc3)[nH]c3ccccc23)cc1`, the inhibition (Tubulin (Sus scrofa) [7]) is reported as “Active”, the Activity (A549 [8]) is reported as 40.9% and the Activity (A549 [9]) is reported as 9.5%. For the same compound, the Activity (A549 [10]) was 10.2%, the Activity (A549 [11]) was “Dose-dependent effect” and the Activity (A549 [12]) was 41.4 - 42.8%. For the same compound, the Activity (A549 [13]) was 70 - 71% and the Activity (A549 [14]) was 7.5%.
